Screening data: PubChem, Sanford-Burnham Center for Chemical Genomics
Shown are actives, neighbours in structure and some others; about 1.7% of the full set was active somewhere.
Scp-1 inhibitor: inhibitors of human Scp-1 phosphatase. hit rate 0.88% among 340,000. inhibition, % at 20 µM. Recombinant Scp1, phosphopeptide, malachite green phosphate absorbance. Q9GZU7;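 active = inhibition above about 50% at 20 µM, limit read from the data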
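Times: enzyme reaction 45 min at room temperature, colour 5 min, stabilisation 30 min. Material: SCP-1 catalytic fragment, aa 76-261. Medium: Acidic Tris acetate buffer with magnesium and detergent. Signal: colorimetric free-phosphate detection, absorbance 630 nm. Read-out basis: % inhibition of SCP-1 phosphate liberation. Reagent: Phosphorylated 17-residue peptide substrate.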
LMPTP block: LMPTP (human) inhibition. recombinant LMPTP-A, OMFP fluorogenic substrate, fluorescence intensity. hit rate 0.22% among 360,000. inhibition, % at 20 µM;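 active = compounds that cut the enzyme signal by at least half of the control window in the single-dose screen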
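Material: LMPTP-A; amount: 0.625 nM enzyme; doses: single 20 µM dose; times: reaction 50 min, room temperature, dark; technique: fluorescence intensity of OMFP turnover product; benchmarks: no-enzyme and uninhibited controls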
DNMT1 inh: inhibitors of human DNMT1; P26358; DNMT1 molecular beacon, Hinp1I cleavage, fluorescence; inhibition (reported as % activation of signal), % at 10 µM; hit rate 0.83% among 360,000; in the data active = inhibition above about 50%
Target sequence (P26358 504-1616 limits assumed): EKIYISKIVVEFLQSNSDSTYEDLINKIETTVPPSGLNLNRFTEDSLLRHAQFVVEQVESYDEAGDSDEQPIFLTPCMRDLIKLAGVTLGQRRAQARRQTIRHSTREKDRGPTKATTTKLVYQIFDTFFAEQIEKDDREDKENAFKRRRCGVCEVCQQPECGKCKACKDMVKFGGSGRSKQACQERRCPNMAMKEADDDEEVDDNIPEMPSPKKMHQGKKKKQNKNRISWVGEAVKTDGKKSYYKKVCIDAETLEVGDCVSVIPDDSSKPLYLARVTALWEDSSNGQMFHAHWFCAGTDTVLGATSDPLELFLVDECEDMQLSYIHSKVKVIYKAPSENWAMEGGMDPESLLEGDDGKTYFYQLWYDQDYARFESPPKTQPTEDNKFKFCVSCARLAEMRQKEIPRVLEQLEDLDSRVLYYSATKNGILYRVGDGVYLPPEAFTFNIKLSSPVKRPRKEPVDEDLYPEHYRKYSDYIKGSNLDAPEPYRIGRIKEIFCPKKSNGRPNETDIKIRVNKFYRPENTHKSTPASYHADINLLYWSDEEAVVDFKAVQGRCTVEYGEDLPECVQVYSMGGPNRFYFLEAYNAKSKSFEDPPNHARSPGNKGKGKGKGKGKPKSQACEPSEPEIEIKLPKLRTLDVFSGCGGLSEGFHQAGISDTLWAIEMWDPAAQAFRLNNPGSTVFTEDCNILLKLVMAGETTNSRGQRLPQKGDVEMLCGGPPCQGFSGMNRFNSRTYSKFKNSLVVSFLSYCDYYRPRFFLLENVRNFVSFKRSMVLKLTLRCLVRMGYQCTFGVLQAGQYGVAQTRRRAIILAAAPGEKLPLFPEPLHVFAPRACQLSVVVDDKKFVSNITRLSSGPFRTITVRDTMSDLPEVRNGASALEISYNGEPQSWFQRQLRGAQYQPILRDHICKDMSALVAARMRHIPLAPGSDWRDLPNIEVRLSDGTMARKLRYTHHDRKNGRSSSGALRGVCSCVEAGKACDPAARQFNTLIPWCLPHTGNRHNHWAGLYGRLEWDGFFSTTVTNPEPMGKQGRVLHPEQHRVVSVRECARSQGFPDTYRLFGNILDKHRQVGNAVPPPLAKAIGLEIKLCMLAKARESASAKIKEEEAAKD
STEP inh: blocks human striatal-enriched tyrosine phosphatase. hit rate 0.25% among 360,000. P54829. inhibition, % at 20 µM. recombinant STEP, OMFP fluorogenic substrate, fluorescence. AID 588621;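 active = inhibition at 20 µM, scaled per plate between control wells, above about 37%, limit read from the data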
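material = STEP tyrosine phosphatase | reagent = fluorogenic phosphatase substrate OMFP at 25 µM final | doses = single compound dose of 20 µM, 1% DMSO final | schedule = 20 min reaction, room temperature, in the dark | measured by = fluorescence, 480/540 nm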
SUMO1 PPI mod: alters human SUMO1 binding to SIM partners; P63165; SUMO1 binding to a labelled peptide, TR-FRET, 1 h; inhibition, % at 20 µM; hit rate 0.33% among 360,000; AID 602429; in the data active = inhibition above about 37%
Numbers stand for hits; – = inactive; · = no result given.

SMILES	Scp-1 inhibitor	LMPTP block	DNMT1 inh	STEP inh	SUMO1 PPI mod
COc1ccc(NC(=O)CN(C)C(=O)CCCSc2nc3ccccc3[nH]2)cc1	–	–	–	–	–
O=C(c1cccs1)c1no[n+]([O-])c1C(=O)c1cccs1	–	–	63.8	–	–
Cc1cc(C(=O)c2ccc(C(C)(C)C)cc2)c(NC(=O)CCl)s1	–	–	–	–	–
COc1cccc(NC(=O)CN(C)C(=O)c2ccc(OCc3ccccc3)c(OC)c2)c1	–	–	–	–	–
O=C(COc1ccccc1)Nc1sc2c(c1C(=O)NCc1cccnc1)CCCC2	–	51	–	–	–
COc1ccc(C(=O)NCCc2ccc(C(F)(F)F)cc2)cc1S(=O)(=O)N1CCOCC1	–	–	–	–	–
Cc1[nH]ccc2cc3nc4ccccc4c3cc12	·	86	–	–	–
Cc1ccc(C(=O)OCC(=O)NC2CCCC(C)C2C)cc1S(=O)(=O)N1CCCCC1 (stereo unspecified)	–	–	–	–	–
O=C(Nc1cccc(-c2nc3ncccc3o2)c1)c1sc2ccccc2c1Cl	–	50.2	–	–	–
COc1cccc(-c2nnc3n2N=C(c2cccc(Br)c2)CS3)c1	–	–	–	–	49.4
O=C(NC1(O)C(=O)c2ccccc2C1=O)c1ccccc1	–	–	–	–	–
O=C(NCc1ccccc1C(F)(F)F)c1cccc2c1C(=O)c1ccc(N3CCC(N4CCCCC4)CC3)cc1S2(=O)=O	·	–	–	–	50
O=C(CCl)Nc1ccc(-c2ccccc2)cc1	–	–	–	–	56
COc1ccc(NS(=O)(=O)c2cccc(C(=O)NCc3ccco3)c2)cc1	–	–	–	–	–
COc1ccccc1C(=O)N=Nc1c(O)[nH]c2ccc([N+](=O)[O-])cc12	–	–	–	–	–
O=C(Nc1ccc(F)cc1F)c1noc2c1CCC2	79	–	88	–	–
O=C(Nc1ccc(N2CCCCCC2)cc1)c1ccc[nH]1	–	–	–	–	–
COc1ccc(N(C(=O)c2cccnc2)S(=O)(=O)c2cc(OC)ccc2OC)cc1	–	–	–	–	–
CC(CC(=O)c1cccs1)CC(=O)c1cccs1	–	–	–	–	–
O=C(NC1(O)C(=O)c2ccccc2C1=O)c1c(Cl)cccc1Cl	–	–	52.7	–	–
Cc1nn(C2CCS(=O)(=O)C2)c(Cl)c1/C=C/C(=O)OCC(=O)c1cc(C)n(-c2ccc(F)cc2)c1C (stereo unspecified)	–	–	–	–	–
C/C(=N\Nc1ccc(Cl)c(C(=O)O)c1)c1cccs1	–	–	–	–	–
COc1nc(Nc2nc3ccccc3c(=O)[nH]2)nc2ccc(C)cc12	–	–	–	–	47
COc1ccc(/C=N/Nc2cc(C)nc3ccc(OC)cc23)c(OC)c1	–	–	51	–	87
CCN(CC(=O)Nc1cccc(OC)c1)C(=O)c1ccco1	–	–	–	–	–
SMILES	Scp-1 inhibitor	LMPTP block	DNMT1 inh	STEP inh	SUMO1 PPI mod
CCOC(=O)N1CCC(NC(=O)C(NS(=O)(=O)c2cccc3nsnc23)c2ccccc2)CC1 (stereo unspecified)	–	–	–	–	46
C[C@H](O)[C@@H]1C(=O)N2CCc3ccc(-c4ccccc4)cc3[C@@H]2C[C@@H]1N(C)C(=O)Nc1cc(Cl)cc(Cl)c1	–	–	–	–	–
Cn1c(=O)n(C)c2cc(/C=N/NC(=O)c3cc4cc(Br)ccc4o3)ccc21	–	–	–	–	60
Cc1ccc2c(c1C)-c1c(ccc(C)c1C)C(=O)C2=O	–	–	95.3	–	48.8
COc1ccccc1N(CC(O)COc1ccccc1C)S(=O)(=O)c1ccccc1 (stereo unspecified)	–	–	–	–	–
O=C(c1ccc2c(c1)OCO2)C1CCCN(C2CCN(CCc3ccccc3)CC2)C1 (stereo unspecified)	–	–	–	–	–
CCc1ccc(S(=O)(=O)/N=C2/C=C(Sc3ncn[nH]3)C(=O)c3ccccc32)cc1	–	–	73	–	94
Cc1ccccc1CN1C(=O)c2ccccc2S1(=O)=O	–	–	–	–	43.6
Cc1cc(C(=O)CCC(=O)N(C)CC(=O)Nc2c(Cl)cccc2Cl)c(C)s1	–	–	–	–	–
C=CC[C@H]1C=C[C@@H](C(C(=O)OC)C(=O)OC)CN1C(C)=O	–	–	–	–	–
CCCCCCCCCC[n+]1cccc2c3ccccc3ccc21	65.4	–	–	–	–
NC(=O)Cn1nnc(-c2ccc(CN3CCCCC3)cc2)n1	–	–	–	–	58.1
CCOC(=O)c1c(C)[nH]c(C(=O)OCC(=O)Nc2ccc(OC)c(Cl)c2)c1C	–	–	–	–	–
CN1CCN(C(=O)c2ccc3c(c2)N(Cc2cccc(Cl)c2)C(=O)c2ccccc2S3(=O)=O)CC1	–	–	–	–	–
Cn1c(=O)c(C(=O)NCC2CCCO2)c(O)c2ccccc21 (stereo unspecified)	–	–	–	–	–
CCCOc1cc(N(CC)CC)ccc1/C=C(/C#N)c1nc2ccc(C)cc2[nH]1	–	–	–	–	–
Cc1ccc(-c2ccc(CN3C(C)C(=O)N(Cc4cn(Cc5ccco5)nn4)CCS3(=O)=O)cc2)cc1 (stereo unspecified)	·	–	–	–	–
CCC(C)c1ccc(NC(=O)COc2c(F)c(F)c(C(F)(F)F)c(F)c2F)cc1 (stereo unspecified)	–	–	–	–	–
CCOc1ccc(CN(C)C(=O)CNC(=O)c2cc(OC)c(OC)c(OC)c2)cc1	–	–	–	–	–
C=CC(=O)Nc1cccc(Oc2ccnc3[nH]ccc23)c1	–	–	–	54	57
CCn1cc(C(=O)O)c(=O)c2cc(F)c(N3CCN(C(=S)NC(=O)c4cccc(C)c4)CC3)cc21	–	60	–	–	–
COc1ccccc1/C=N/Nc1cc(C)nc2ccc(C)cc12	–	–	–	–	–
CCn1cc(C(=O)O)c(=O)c2cc(F)c(N3CCN(C(=S)NC(=O)c4ccc(OC)cc4)CC3)cc21	–	67	–	–	–
COc1cc(CC(NC(C)=O)C(=O)NC2CCN(c3nc(C)cc(C)c3C#N)CC2)cc(OC)c1 (stereo unspecified)	–	–	–	–	41.7
COc1cc(-c2noc(C)c2/C=C/c2ccc(C(=O)O)cc2)cc(OC)c1OC	–	–	61	–	–
COC(=O)c1cc(C)nc2c1C(=O)C(=O)C=C2N1CCOCC1	–	–	97	–	79
CCn1cc(/C=C/c2cc[n+](C)cc2)c2ccccc21	68	–	–	–	–
O=[N+]([O-])c1nn(-c2cccc(Cl)c2)n(O)c1=NCc1cccnc1	–	–	–	–	42.5
CC(=O)N1c2c(cc(Br)cc2S(=O)(=O)N2CCN(c3ccccc3F)CC2)CC1C (stereo unspecified)	–	–	–	–	–
O=Cc1cccc(OC(=O)/C=C/c2ccco2)c1	69.2	–	92.2	48.2	–
